Reference: PMC7993281 (Clinical and Translational Science, 2020)

Tests used:
Format in all cases: in vivo, human
[1] = Single-ascending dose; details: for Tmax / half-life / CL renal: human, oral; for Tmax / half-life: plasma
In short: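 Healthy men, single oral 10–2,000 mg after a 10-hour fast. The 300 mg cohort was repeated 30 min after a high-fat, high-calorie breakfast following at least 7 days washout. Plasma sampled up to 48 h; 300 mg urine collected at 0–12, 12–24 and 24–48 h. Validated LC-MS/MS with noncompartmental analysis. Fed/fasted GMR with 90% CI; Tmax compared by nonparametric median difference.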

[2] = Multiple-ascending dose; details: for Tmax: median (range); for CL renal: urine and plasma
In short: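 Oral 30, 100, 300 or 1,000 mg b.i.d. for 7 days in healthy men and women, n = 8 active per dose. Plasma sampled for 12 h on Day 1, at trough on Days 2–6, and up to 72 h after the last dose. Urine collected predose Day 1 and 0–12 h on Day 7. Validated LC-MS/MS. Noncompartmental analysis gave AUCτ, accumulation index and CLR.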

[3] = test system: glucosylceramide (GlcCer) plasma concentration; experiment: MAD study pharmacodynamics: plasma GlcCer
In short: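 Healthy men and women (1:1), 8 active and 2 placebo per cohort. Oral 30, 100, 300 or 1,000 mg b.i.d. for 7 days. Morning dose after a 10-hour fast, evening dose 2 hours after dinner. Plasma sampled on Days 1, 2, 4 and 7 and at 24, 48 and 72 h after the last dose. Validated LC-MS/MS. Percent change from Day 1 predose.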

[4] = Day 7, 30 mg b.i.d., geometric mean (95% CI)
[5] = Day 7, 100 mg b.i.d., geometric mean (95% CI)
[6] = Day 7, 300 mg b.i.d., geometric mean (95% CI)
[7] = Day 7, 1,000 mg b.i.d., geometric mean (95% CI)
[8] = both, human, plasma, oral, 30 mg
[9] = both, human, plasma, oral, 100 mg
[10] = both, human, plasma, oral, 300 mg
[11] = both, human, plasma, oral, 1000 mg b.i.d.

fraction of dose excreted unchanged in urine ([1]; 300 mg single dose): About half
median difference in Tmax, fed vs fasted ([1]; 300 mg single dose, high‐fat, high‐calorie meal, 90% CI 0.50–1.70): 1 h
Tmax ([1]; 100 mg, single dose 100 mg, fasted, median (range)): 1.4 h
Tmax ([1]; 300 mg, single dose 300 mg fasted, median (range)): 0.9 h
Tmax ([1]; 300 mg, single dose 300 mg fed, median (range)): 2.25 h
half-life ([1]; 1000 mg): 11.6 h
Tmax ([1]; 1000 mg, single dose 1,000 mg, fasted, median (range)): 1.5 h
Tmax ([1]; 2000 mg, single dose 2,000 mg, fasted, median (range)): 2 h
CL renal ([1]; urine and plasma, 300 mg): 225 mL/min
CL renal ([1]; male, plasma and urine, 300 mg): 225 mL/min
half-life ([1]; male): ~12 h
Tmax ([1]; male, across single doses 10 to 2,000 mg): 0.9 to 2 h
duration of distribution phase ([1]; single dose): ~ 24 hours
UPE, percentage of dose excreted unchanged in urine ([1]; single dose 300 mg fasted, geometric mean (95% CI)): 48.74 (43.53, 54.59) %
AI, accumulation index [2, 4]: 1.085 (0.993, 1.185)
UPE, percentage of dose excreted unchanged in urine [2, 4]: 55.12 (52.08, 58.34) %
AI, accumulation index [2, 5]: 1.037 (0.930, 1.156)
UPE, percentage of dose excreted unchanged in urine [2, 5]: 53.55 (44.68, 64.19) %
AI, accumulation index [2, 6]: 1.101 (1.012, 1.198)
UPE, percentage of dose excreted unchanged in urine [2, 6]: 48.35 (40.84, 57.24) %
AI, accumulation index [2, 7]: 1.001 (0.942, 1.064)
UPE, percentage of dose excreted unchanged in urine [2, 7]: 45.54 (41.54, 49.92) %
increased exposure (Cmax and AUCτ) in female compared to male subjects ([2]; all dose groups combined, steady‐state): around 30%
time to steady‐state concentrations ([2]; b.i.d. dosing): ≤ 2 days
accumulation after multiple doses ([2]; b.i.d. for 7 days): did not accumulate
AUC [2, 8]: 1310 ng·h/mL
AUC(0-t) [2, 8]: 1200 ng·h/mL
Cmax ([2]; both, human, plasma, oral, 30 mg, Cmax, Day 7, 30 mg b.i.d., geometric mean (95% CI)): 413 ng/mL
Tmax ([2]; both, human, plasma, oral, 30 mg, Day 1, 30 mg b.i.d.): 0.9 h
Tmax ([2]; both, human, plasma, oral, 30 mg, Day 7, 30 mg b.i.d.): 0.9 h
AUC [2, 9]: 4650 ng·h/mL
AUC(0-t) [2, 9]: 4480 ng·h/mL
Cmax ([2]; both, human, plasma, oral, 100 mg, Cmax, Day 1, 100 mg b.i.d., geometric mean (95% CI)): 1340 ng/mL
Cmax ([2]; both, human, plasma, oral, 100 mg, Cmax, Day 7, 100 mg b.i.d., geometric mean (95% CI)): 1270 ng/mL
Tmax ([2]; both, human, plasma, oral, 100 mg, Day 1, 100 mg b.i.d.): 0.9 h
Tmax ([2]; both, human, plasma, oral, 100 mg, Day 7, 100 mg b.i.d.): 1.3 h
AUC [2, 10]: 16800 ng·h/mL
AUC(0-t) [2, 10]: 15200 ng·h/mL
Cmax ([2]; both, human, plasma, oral, 300 mg, Cmax, Day 1, 300 mg b.i.d., geometric mean (95% CI)): 3760 ng/mL
Cmax ([2]; both, human, plasma, oral, 300 mg, Cmax, Day 7, 300 mg b.i.d., geometric mean (95% CI)): 3990 ng/mL
Tmax ([2]; both, human, plasma, oral, 300 mg, Day 1, 300 mg b.i.d.): 1.4 h
Tmax ([2]; both, human, plasma, oral, 300 mg, Day 7, 300 mg b.i.d.): 0.9 h
AUC [2, 11]: 51200 ng·h/mL
AUC(0-t) [2, 11]: 51200 ng·h/mL
half-life [2, 11]: 14.7 h
Cmax ([2]; both, human, plasma, oral, 1000 mg b.i.d., Cmax, Day 1, 1,000 mg b.i.d., geometric mean (95% CI)): 10600 ng/mL
Cmax ([2]; both, human, plasma, oral, 1000 mg b.i.d., Cmax, Day 7, 1,000 mg b.i.d., geometric mean (95% CI)): 10400 ng/mL
Tmax ([2]; both, human, plasma, oral, 1000 mg b.i.d., Day 1, 1,000 mg b.i.d.): 1.45 h
Tmax ([2]; both, human, plasma, oral, 1000 mg b.i.d., Day 7, 1,000 mg b.i.d.): 2 h
CL renal ([2]; both, human, oral, 30 mg): 211 mL/min
CL renal ([2]; both, human, oral, 100 mg): 192 mL/min
CL renal ([2]; both, human, oral, 300 mg): 144 mL/min
CL renal ([2]; both, human, oral, 1000 mg b.i.d.): 148 mL/min
dose excreted unchanged in urine ([2]; doses ranging from 30 to 1,000 mg b.i.d.): ~ 50%
Cmax ([2]; female, human, plasma, oral, 1000 mg b.i.d., geometric mean Cmax in women, female subjects, 1,000 mg b.i.d. cohort, day 7): 12000 ng/mL
SMILES: CCCCCN1C[C@H](O)[C@@H](O)[C@H](O)[C@@H]1CO [sinbaglustat, (2S,3R,4R,5S)‐2‐(hydroxymethyl)‐1‐pentylpiperidine‐3,4,5‐triol]
GlcCer during the treatment period ([3]; 30 mg b.i.d.): remained at baseline
GlcCer increase from baseline concentration ([3]; 30 mg b.i.d., 72 hours after the last dose): 32%
GlcCer percentage change from baseline ([3]; 100 mg b.i.d., 48 hours after the last dose): –7%
GlcCer percentage change from baseline ([3]; 300 mg b.i.d., 72 hours after the last dose): –1%
